ChEMBL document CHEMBL1126670, “Cyclic peptides as selective tachykinin antagonists” (J Med Chem, 1993)
One block for each compound: values may come before it. Where a SMILES comes first, the peptide text is derived from it.

Tests used:
Conditions in all cases: read-out: pA2 (converted)
Substance-K receptor = target: T1, Substance-K receptor (Rattus norvegicus, UniProt P16610); assay: Inhibition of eledoisin binding to NK-2 receptor in rat vas deferens
T1 sequence (P16610 whole entry): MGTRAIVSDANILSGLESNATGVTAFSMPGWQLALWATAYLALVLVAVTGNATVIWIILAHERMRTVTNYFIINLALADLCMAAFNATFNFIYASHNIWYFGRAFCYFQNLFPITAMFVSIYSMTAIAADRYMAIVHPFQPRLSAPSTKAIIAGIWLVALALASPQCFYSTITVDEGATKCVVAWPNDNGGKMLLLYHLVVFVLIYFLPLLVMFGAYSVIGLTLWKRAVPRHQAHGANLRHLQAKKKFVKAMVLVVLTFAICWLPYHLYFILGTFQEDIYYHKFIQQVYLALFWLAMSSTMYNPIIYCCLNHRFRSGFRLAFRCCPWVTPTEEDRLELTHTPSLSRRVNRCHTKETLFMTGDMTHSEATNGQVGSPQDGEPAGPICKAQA
In short: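 Vas deferens from Sprague-Dawley rats (200–300 g), electrically stimulated contractions with supramaximal rectangular bipolar pulses. Eledoisin log dose-response curves; antagonism taken from rightward shift. pA2 by Schild regression over three or more antagonist concentrations, or apparent pA2 from one antagonist concentration via the standard Schild equation assuming unit slope.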

Substance-P receptor = Substance-P receptor (Cavia porcellus, UniProt P30547); assay: Tested for antagonist activity toward NK-1 receptor in guinea pig ileum against the agonist eledoisin (mean +/-, n=4); assay type: functional, tissue-based
Sequence of Substance-P receptor (P30547 whole entry): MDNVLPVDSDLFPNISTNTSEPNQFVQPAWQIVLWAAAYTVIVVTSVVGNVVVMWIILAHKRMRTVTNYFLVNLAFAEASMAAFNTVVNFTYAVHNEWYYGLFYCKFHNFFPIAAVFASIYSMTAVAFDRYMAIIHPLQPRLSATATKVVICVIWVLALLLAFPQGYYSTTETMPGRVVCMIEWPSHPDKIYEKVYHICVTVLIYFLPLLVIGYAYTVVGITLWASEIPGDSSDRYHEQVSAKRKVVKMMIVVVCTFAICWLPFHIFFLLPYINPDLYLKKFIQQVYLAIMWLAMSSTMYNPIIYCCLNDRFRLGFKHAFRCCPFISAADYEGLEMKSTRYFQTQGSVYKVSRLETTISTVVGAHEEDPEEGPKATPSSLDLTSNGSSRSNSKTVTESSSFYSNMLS
In short: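 Guinea pig (male Dunkin-Hartley, 300–400 g) small-intestine longitudinal muscle, isometric contraction in Krebs-Henseleit at 37 °C with atropine, mepyramine, methysergide (each 5 μM) and indomethacin (1 μM). Antagonism measured as rightward shift of log dose-response curves to eledoisin. pA2 from Schild regression (least squares, three or more antagonist concentrations, three or more observations each), or apparent pA2 at a single concentration assuming unit slope (mean of 3–4 observations).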

Neuromedin-K receptor = target: T2, Neuromedin-K receptor (Rattus norvegicus, UniProt P16177); assay: Tested for antagonist activity toward NK-3 receptor in rat portal vein against the agonist eledoisin (mean +/-, n=4); assay type: functional
T2 sequence (P16177 whole entry): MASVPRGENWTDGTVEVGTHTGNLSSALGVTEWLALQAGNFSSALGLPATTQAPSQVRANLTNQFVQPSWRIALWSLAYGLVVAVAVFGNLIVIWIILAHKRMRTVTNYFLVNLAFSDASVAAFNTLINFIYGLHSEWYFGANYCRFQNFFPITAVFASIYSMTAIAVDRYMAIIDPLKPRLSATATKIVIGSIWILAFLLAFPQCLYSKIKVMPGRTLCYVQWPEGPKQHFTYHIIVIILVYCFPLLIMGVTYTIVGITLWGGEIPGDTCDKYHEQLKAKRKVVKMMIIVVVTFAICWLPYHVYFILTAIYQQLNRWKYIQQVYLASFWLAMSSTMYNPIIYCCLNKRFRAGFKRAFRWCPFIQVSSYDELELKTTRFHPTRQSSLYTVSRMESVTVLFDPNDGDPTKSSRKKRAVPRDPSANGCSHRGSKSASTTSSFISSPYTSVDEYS
In short: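 Rat portal vein longitudinal strips; frequency and amplitude of myogenic contractions recorded. Antagonist activity derived from rightward shift of eledoisin log dose-response curves. pA2 by Schild regression, least squares, three or more antagonist concentrations, or apparent pA2 at a single antagonist concentration assuming unit slope (mean of three or four observations).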

Compound: CSCC[C@@H]1NC(=O)[C@H](CC(C)C)N2C=C[C@@H](NC(=O)[C@H](Cc3ccccc3)NC(=O)[C@H](Cc3ccccc3)NC(=O)[C@H](CCC(N)=O)NC1=O)C2=O
Kb (Substance-K receptor): 15.8 µM

Compound: CSCC[C@@H]1NC(=O)[C@H](CC(C)C)NC(=O)[C@@H]2CCCN2C(=O)[C@H](Cc2ccccc2)NC(=O)[C@H](Cc2c[nH]c3ccccc23)NC(=O)[C@H](CCC(N)=O)NC1=O
Kb (Substance-K receptor): 15.8 µM

Compound: CSCC[C@@H]1NC(=O)[C@H](CC(C)C)NC(=O)[C@H]2CCCN2C(=O)[C@H](Cc2ccccc2)NC(=O)[C@H](Cc2c[nH]c3ccccc23)NC(=O)[C@H](CCC(N)=O)NC1=O
Kb (Substance-K receptor): 20 µM

Next, values leading:

Kb (Substance-K receptor): 2.51 µM
Compound: CSCC[C@@H]1NC(=O)[C@H](CC(C)C)N2C=C[C@@H](NC(=O)[C@H](Cc3ccccc3)NC(=O)[C@](C)(c3cccc4ccccc34)NC(=O)[C@H](CCC(N)=O)NC1=O)C2=O

Kb (Substance-P receptor): 2 µM
Kb (Substance-K receptor): 0.00794 µM
Kb (Neuromedin-K receptor): 7.94 µM
Compound: CSCC[C@@H]1NC(=O)[C@H](CC(C)C)NC(=O)CNC(=O)[C@H](Cc2ccccc2)NC(=O)[C@H](Cc2c[nH]c3ccccc23)NC(=O)[C@H](CCC(N)=O)NC1=O (cyclo(FGLMQW))

Kb (Substance-K receptor): 0.631 µM
Compound: CSCC[C@@H]1NC(=O)[C@H](CC(C)C)NC(=O)[C@H](Cc2ccccc2)NC(=O)[C@H](Cc2c[nH]c3ccccc23)NC(=O)[C@H](CCC(N)=O)NC1=O (cyclo(FLMQW))
